Results pooled from the literature.
Lines come from different studies, so protocols differ. pEC50, pIC50: −log10 of the molar value. Converted amounts (≈) assume the structure as drawn.

The MIC of CCCCCCCC(=O)NP(=O)(O)O is reported as greater than 200 µg/mL (Bacillus subtilis; microbial growth; ATCC23857).
CN1C[C@H](C(=O)N[C@]2(C)O[C@@]3(O)[C@@H]4CCCN4C(=O)[C@H](Cc4ccccc4)N3C2=O)C=C2c3cccc4[nH]cc(c34)C[C@H]21 gave a pEC50 of 4.24 (WI-38; cell growth or viability, MTT; 72 h).
The pIC50 of N.N.[Cl][Pt][Cl] is reported as 5.22 (HCC827; cell growth or viability, MTT; 72 h).
The IC50 of Cc1cc(N(CCO)CCO)ccc1C=O is reported as greater than 10 µg/mL (CAKI-1; cell growth or viability).
With CN[C@@H]1[C@H](O)[C@H](NC)[C@H]2O[C@@]3(O)C(=O)C[C@@H](C)O[C@H]3O[C@@H]2[C@H]1O the MIC was 50 µg/mL (≈ 150 µM) (Proteus vulgaris; microbial growth, broth dilution; ATCC33420).
For Cc1cccc(-n2ncc(Cl)c(Cl)c2=O)c1, the pIC50 was 7.05 (HCC827; cell growth or viability, resazurin; 96 h).
Cc1ncc([N+](=O)[O-])n1CCO has an MIC50 of 0.5 µg/mL (≈ 2.92 µM) (Clostridium perfringens; microbial growth).
With OC(Cn1cncn1)(Cn1cncn1)c1ccc(F)cc1F the MIC was 3.12 µg/mL (≈ 10.2 µM) (Cryptococcus neoformans; microbial growth, broth dilution).
For COc1ccc(/C=C\c2cc(OC)c(OC)c(OC)c2)cc1, the pIC50 was 5.96 (tubulin polymerisation, inhibitor, absorbance).
The pIC50 of O=C1CCc2ccc(O)c(c2)Oc2ccc(cc2)/C=C\CO1 is reported as less than 4.40 (tubulin polymerisation, inhibitor).
For O=C(CCCCCCCCCCOc1ccccc1)NP(=O)(O)O, the MIC was greater than 200 µg/mL (Bacillus subtilis; microbial growth; ATCC23857).
The pIC50 of O=C1CCc2ccc(O)c(c2)Oc2ccc(cc2)[C@H]2O[C@@H]2CO1 is reported as less than 4.40 (tubulin polymerisation, inhibitor).
The MIC50 of O=[N+]([O-])c1ccc(C2=[N+]([O-])c3ccccc3N3CCN=C23)cc1 is reported as no more than 0.06 µg/mL (Clostridium perfringens; microbial growth).
